Test results published in ChEMBL document CHEMBL2016446, “Trivalent ultrashort lipopeptides are potent pH dependent antifungal agents” (J Med Chem, 2012).
Converted amounts (≈) assume the structure as drawn. The source made the active and inactive calls. The rule behind the calls is not given here.

Tests used:
[1] = tested on: Aspergillus fumigatus; assay: Antifungal activity against Aspergillus fumigatus ATCC 26430 after 48 hrs at pH 5.5; type: functional; conditions: ATCC 26430, 48 h
Procedure, shortened: (§1)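 The method followed CLSI M38-A2 (Aspergillus) or M27-A3. Medium was RPMI 1640 with 0.165 M MOPS and L-glutamine, without NaHCO3, at pH 5.5 or 7.5. Inoculum of 2 × 10^3 CFU/mL was mixed 1:1 with serial 2-fold peptide dilutions. Incubation was at 35 °C: 48 h for A. fumigatus and C. albicans, 72 h for C. neoformans. MIC was read by eye as no growth. Values are averages of duplicates.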

[2] = tested on: Candida albicans; assay: Antifungal activity against Candida albicans ATCC 10231 after 48 hrs at pH 5.5; type: functional; conditions: ATCC 10231, 48 h; procedure, shortened: as §1
[3] = tested on: Cryptococcus neoformans; assay: Antifungal activity against Cryptococcus neoformans ATCC MYA422 after 72 hrs at pH 5.5; type: functional; conditions: ATCC MYA422, 72 h; procedure, shortened: as §1
[4] = tested on: Escherichia coli; assay: Antibacterial activity against Escherichia coli ATCC D21 after 18 to 20 hrs at pH 5.5; type: functional, organism-based
Procedure, shortened: (§2)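 Broth microdilution in LB: bacterial suspension at 10^6 CFU/mL mixed 1:1 with serial 2-fold peptide dilutions, made from a 1 mg/mL aqueous stock. Strains were E. coli ATCC D21 and S. aureus ATCC 6538P. MIC was the lowest concentration with no growth after 18–20 h. Values are averages of duplicate experiments.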

[5] = tested on: Staphylococcus aureus; assay: Antibacterial activity against Staphylococcus aureus ATCC 6538P after 18 to 20 hrs at pH 5.5; type: functional, organism-based; procedure, shortened: as §2
[6] = tested on: Aspergillus fumigatus; assay: Induction of membrane damage in Aspergillus fumigatus at 1.56 to 100 uM at pH 5.5 by Sytox green-based fluorescence assay; type: functional, organism-based
Procedure, shortened: (§3)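 A. fumigatus at 2 × 10^3 CFU/mL in RPMI/MOPS (pH 7.4 or 5.5) was grown 20 h at 35 °C. Sytox green was added at 0.2 μM final in sodium phosphate buffer (pH 5.5 or 7.5) for 15 min. Peptides were then added at 100–1.56 μM final. Fluorescence (ex 485/em 530 nm) was read after 1 h.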

[7] = tested on: Aspergillus fumigatus; assay: Induction of membrane damage in Aspergillus fumigatus at 1.56 to 100 uM at pH 7.5 by Sytox green-based fluorescence assay; type: functional, organism-based; procedure, shortened: as §3
[8] = tested on: Aspergillus fumigatus; assay: Induction of membrane depolarization in Aspergillus fumigatus at 1.56 to 100 uM at pH 5.5 by DiSC3(5)-based fluorescence assay; type: functional, organism-based
Procedure, shortened: (§4)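 A. fumigatus was pregrown 20 h at 35 °C from 2 × 10^3 CFU/mL in RPMI/MOPS (pH 7.4 or 5.5). Cells were loaded with DiSC3(5) at 0.2 μM final in sodium phosphate buffer (pH 5.5 or 7.5) for 15 min. Peptides were added at 1.56–100 μM final, and fluorescence (ex 640/em 660 nm) was read after 1 h.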

[9] = tested on: Aspergillus fumigatus; assay: Induction of membrane depolarization in Aspergillus fumigatus at 1.56 to 100 uM at pH 7.5 by DiSC3(5)-based fluorescence assay; type: functional, organism-based; procedure, shortened: as §4
[10] = tested on: Aspergillus fumigatus; assay: Antifungal activity against Aspergillus fumigatus ATCC 26430 after 48 hrs at pH 7.5; type: functional; conditions: ATCC 26430, 48 h; procedure, shortened: as §1
[11] = tested on: Candida albicans; assay: Antifungal activity against Candida albicans ATCC 10231 after 48 hrs at pH 7.5; type: functional; conditions: ATCC 10231, 48 h; procedure, shortened: as §1
[12] = tested on: Cryptococcus neoformans; assay: Antifungal activity against Cryptococcus neoformans ATCC MYA422 after 72 hrs at pH 7.5; type: functional; conditions: ATCC MYA422, 72 h; procedure, shortened: as §1
[13] = tested on: Escherichia coli; assay: Antibacterial activity against Escherichia coli ATCC D21 after 18 to 20 hrs at pH 7.5; type: functional, organism-based; procedure, shortened: as §2
[14] = tested on: Staphylococcus aureus; assay: Antibacterial activity against Staphylococcus aureus ATCC 6538P after 18 to 20 hrs at pH 7.5; type: functional, organism-based; procedure, shortened: as §2
[15] = tested on: Aspergillus fumigatus; assay: Antifungal activity against Aspergillus fumigatus Af293 infected in immunocompromized ICR mouse assessed as survival rate at 4.5 mg/kg, at pH 5.5 it administered on day 1, 4, 7 and 11 monitored for 28 days relative to control; type: functional; conditions: route endotracheal
Procedure, shortened: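 Six-week-old female ICR mice immunocompromised with cortisone acetate (150 mg/kg in PBS/0.1% Tween 80, s.c.) 4 days before treatment, on day of first treatment, and 2 and 4 days after. A. fumigatus lung infection on day 1. Lipopeptide given i.t. at 4.5 mg/kg (50 μL, pH 5.5) on days 1, 4, 7 and 11. Controls: saline, amphotericin B 1 mg/kg i.p. Survival followed 28 days; n = 9–10.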

Structure (SMILES) | MIC [1] [µM] | MIC [2] [µM] | MIC [3] [µM] | Activity [4] | Activity [5] | Activity [6] | Activity [7] | Activity [8] | Activity [9] | MIC [10] [µM] | MIC [11] [µM] | MIC [12] [µM] | Activity [13] | Activity [14] | survival at 4.5 mg/kg [15] [%]
CCCCCCCCCCCCCCCCCC(=O)N[C@@H](Cc1c[nH]cn1)C(=O)N[C@@H](Cc1c[nH]cn1)C(=O)N1CCCN(C(=O)[C@H](Cc2c[nH]cn2)NC(=O)[C@H](Cc2c[nH]cn2)NC(=O)CCCCCCCCCCCCCCCCC)Cc2cc(cc(C(N)=O)c2)CN(C(=O)[C@H](Cc2c[nH]cn2)NC(=O)[C@H](Cc2c[nH]cn2)NC(=O)CCCCCCCCCCCCCCCCC)CCC1 | > 100 | 100 (≈ 190 µg/mL) | 25 (≈ 47.5 µg/mL) | inactive | inactive | inactive | inactive | inactive | inactive | > 100 | > 100 | > 100 | inactive | inactive | 
CCCCCCCCCCCCCCN[C@@H](Cc1cnc[nH]1)C(=O)N[C@@H](Cc1cnc[nH]1)C(=O)O | 50 (≈ 24.4 µg/mL) | > 100 | 25 (≈ 12.2 µg/mL) |  |  | inactive | inactive | inactive | inactive | > 100 | > 100 | > 100 |  |  | 
CCCCCCCCCCCCCC(=O)N[C@@H](Cc1c[nH]cn1)C(=O)N[C@@H](Cc1c[nH]cn1)C(=O)N1CCCN(C(=O)[C@H](Cc2c[nH]cn2)NC(=O)[C@H](Cc2c[nH]cn2)NC(=O)CCCCCCCCCCCCC)Cc2cc(cc(C(N)=O)c2)CN(C(=O)[C@H](Cc2c[nH]cn2)NC(=O)[C@H](Cc2c[nH]cn2)NC(=O)CCCCCCCCCCCCC)CCC1 |  |  |  |  |  |  |  |  |  |  |  |  |  |  | 55
CCCCCC(=O)N[C@@H](Cc1cnc[nH]1)C(=O)N[C@@H](Cc1cnc[nH]1)C(=O)N1CCCN(C(=O)[C@H](Cc2cnc[nH]2)NC(=O)[C@H](Cc2cnc[nH]2)NC(=O)CCCCC)Cc2cc(cc(C(N)=O)c2)CN(C(=O)[C@H](Cc2cnc[nH]2)NC(=O)[C@H](Cc2cnc[nH]2)NC(=O)CCCCC)CCC1 | > 100 | > 100 | > 100 | inactive | inactive | inactive | inactive | inactive | inactive | > 100 | > 100 | > 100 | inactive | inactive | 
